Assay outcomes deposited in PubChem BioAssay by several laboratories.
NF-kB neuron act: raises NF-kB expression in human neuronal cells | NF-kB reporter expression; active compounds read high | fold change at 12.5 µM | actives 1.6% (n = 190,000); in the data active means fold change above about 3.3
STAT1 act: STAT1 signaling activation; NIH 3T3 STAT1-luciferase reporter, IFN-gamma, luminescence; 100% = IFN-gamma alone, no compound; activation (% of control), % at 5.5 µM; actives 2.6% (n = 200,000); AID 932;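 active means activation above the screen-wide mean activation plus 3 SD, cut at about 130% in these data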
FLuc inhib CS: counter-screen for luciferase assay inhibitors: firefly luciferase inhibition. ATPLite firefly luciferase biochemical luminescence, 10 min. actives 1.5% (n = 200,000). inhibition, % at 10 µM. AID 1006. P08659;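 active means inhibition above about 50% when tested at 10 µM, limit read from the data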
Target sequence (P08659 whole entry, looked up): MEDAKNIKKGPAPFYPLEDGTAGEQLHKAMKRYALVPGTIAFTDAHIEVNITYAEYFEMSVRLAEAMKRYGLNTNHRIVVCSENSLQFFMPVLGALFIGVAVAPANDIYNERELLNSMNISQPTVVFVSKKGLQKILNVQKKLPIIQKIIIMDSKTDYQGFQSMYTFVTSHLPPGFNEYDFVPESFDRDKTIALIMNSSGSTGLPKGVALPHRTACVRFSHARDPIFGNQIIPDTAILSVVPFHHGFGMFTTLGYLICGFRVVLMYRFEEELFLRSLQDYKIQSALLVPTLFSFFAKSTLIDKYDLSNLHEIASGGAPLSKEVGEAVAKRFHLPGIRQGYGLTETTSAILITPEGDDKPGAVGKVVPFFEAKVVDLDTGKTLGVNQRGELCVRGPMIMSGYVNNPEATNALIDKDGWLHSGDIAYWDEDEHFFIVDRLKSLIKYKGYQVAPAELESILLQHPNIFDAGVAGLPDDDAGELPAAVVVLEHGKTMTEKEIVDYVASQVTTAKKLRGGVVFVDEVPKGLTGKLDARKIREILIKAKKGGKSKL
FLuc stim CS: firefly luciferase counter-screen for stimulation assays; P08659; ATPlite luciferase biochemical, luminescence, 10 min; 0 = ATP-free wells, 1 = DMSO control; activation factor at 10 µM; 200,000 tested, under 10 active; AID 1027;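 active means luciferase activation factor, scaled between plate controls, of at least 2 with compound at 10 µM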
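Assay system: Luciferase/luciferin detection reagent, cell-free biochemical luciferase assay / Read-out: luciferase activation / Benchmarks: No-ATP low control, compound-free enzyme-plus-ATP high control / Medium: PBS buffer for ATP / Detection: luminescence measurement of luciferase light output / Schedule: 10 min at ambient temperature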
APP 5'UTR act: APP 5'UTR luciferase reporter activation | SH-SY5Y APP 5'UTR luciferase reporter, luminescence; zero percent = DMSO vehicle wells | AID 1276 | actives 1% (n = 190,000) | activation, % at 2 µM;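 active means activation above a set limit, based on mean plus 3 SD of controls, cut at about 140% in these data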
Hits are given with their value; n = inactive; x = not tested or not shown. Rows were chosen to be rich in hits. Some 4.1% of all compounds tested hit in one or more screens of this group.

SMILES	NF-kB neuron act	STAT1 act	FLuc inhib CS	FLuc stim CS	APP 5'UTR act
Cc1ccc2cc(/C=N/Nc3nc4ccccc4[nH]3)c(Cl)nc2c1	n	n	94	n	n
O=C(N/N=C\c1cccc(OC(=O)c2ccco2)c1)c1ccc2c(c1)OCO2	5.1	n	70	n	n
CCOc1cc(CNn2cn[nH]c2=S)cc(Cl)c1OCc1ccccc1F	n	n	n	n	n
Cc1ccc2nc3ccc(N4CCCCCCC4)nn3c(=O)c2c1	n	144	62	n	n
CNCCC1Sc2ccccc2Oc2ccccc21 (stereo unspecified)	n	n	n	n	n
COC(=O)c1cccc(Cn2c(Cl)c(/C=N/NC(=O)c3ccccc3Cl)sc2=O)c1	n	n	n	n	n
O=C(CC1C(=O)NC2CCCCC2N1C(=O)c1ccc([N+](=O)[O-])cc1)Nc1ccccc1 (stereo unspecified)	n	n	n	n	n
CCOc1ccccc1C1C2=C(COC2=O)Nc2cc3c(cc21)OCO3 (stereo unspecified)	3.34	n	n	n	n
COc1ccc(N(CC(=O)Nc2c(C)n(C)n(-c3ccccc3)c2=O)S(=O)(=O)c2ccc(C)cc2)cc1	n	n	n	n	n
COc1ccc(/C=C/c2noc(-c3ccccc3O)n2)cc1	n	n	54	n	n
CCc1ccc2nc(NC(=O)c3cc(C)on3)sc2c1	3.5	133	n	n	n
CC(C)C(=O)Nc1ccc(-c2nc3cccnc3o2)cc1	n	147.1	66.9	n	150.8
COc1ccc(OCCOC(=O)Nc2ccccc2)cc1	n	n	n	n	n
Cc1ccc(-c2nc(-c3ccccc3)no2)c(Cl)c1	n	n	95	n	166
O=C(O)c1ccc(Oc2cccc([N+](=O)[O-])c2)cc1C(=O)O	4.28	n	n	n	n
CC(=O)Nc1ccc(S(=O)(=O)NCc2csc(-c3cccnc3)n2)cc1	n	n	n	n	n
COc1ccc(C(=O)C2CCCN(C3Cc4ccccc4C3)C2)c(OC)c1 (stereo unspecified)	n	n	n	n	n
O=C(Nc1ccccn1)c1cc2ccccc2o1	n	n	95	n	n
c1ccc(-c2ccc(SCc3cccnc3)nn2)nc1	n	n	n	n	n
COc1ccc(-n2cc(CNCCc3ncc(C)[nH]3)c(-c3ccccc3Cl)n2)cc1	n	n	n	n	n
CN(C)c1ccc(NC(=O)CCn2c(=S)oc3ccccc32)cc1	n	133.6	n	n	n
Cc1ccc(C(c2nnnn2C(C)(C)C)N2CCN(C3CCCC3)CC2)cc1 (stereo unspecified)	n	n	n	n	n
Nc1ccc(-c2nc3ccc(C(=O)O)cc3s2)cc1	9.23	n	75.9	n	n
O=C(O)CCc1ncc(C(F)(F)F)cc1Cl	n	n	n	n	n
COc1ccc(/C=C/C(=O)c2ccoc2)cc1	n	n	n	n	n
SMILES	NF-kB neuron act	STAT1 act	FLuc inhib CS	FLuc stim CS	APP 5'UTR act
Cc1ccn2cc(C(=O)Nc3nnc(C)s3)nc2c1	n	n	n	n	n
Nc1[nH]nc2ncc3cc4ccccc4nc3c12	n	139	n	n	n
COc1cccc(C(=O)Nc2nc(C)cs2)c1	3.7	148	n	n	164
CC(C)(C)c1ccc(NC(=O)C(=O)C2C(=O)Nc3ccccc32)cc1 (stereo unspecified)	n	n	n	n	n
COc1ccccc1-c1cc(N)n[nH]1	n	n	n	n	n
COc1ccc(NC(=O)c2cc(OC)c(OC)c(OC)c2)cc1S(=O)(=O)N1CCCCC1	n	n	n	n	n
COCC(=O)Nc1nc2ccc(C)cc2s1	3.7	n	n	n	n
O=c1c2ccccc2nc2c3ccccc3cnn12	n	134.5	n	n	n
COc1cccc(-c2nc(=S)c3c(o2)CCCC3)c1	n	144	n	n	170
COc1ccc(/C=N/NC(=O)c2nc(-c3ccccc3)cc(-c3ccccc3)n2)cc1O	n	131	n	n	n
CC(=O)c1ccc(NC(=O)C(C)N(C)CC(=O)Nc2ccc(Cl)cc2)cc1 (stereo unspecified)	n	n	n	n	n
CC1(C)Cc2ccccc2C2=NNC(=O)C2=N1	n	138.8	n	n	n
Cc1ccc(NC(=O)Nc2ncccc2C)cc1	n	149	n	n	n
N#C/C(=N/Nc1ccccc1F)C(=N)N1CCOCC1	n	n	n	n	n
O=C(N/N=C/c1sc(=O)n(-c2ccccc2)c1Cl)c1ccccc1	n	147	67	n	n
Cc1onc(-c2ccccc2Cl)c1C(=O)Nc1cccc2cccnc12	n	n	n	n	n
Cc1cc(Oc2ccccc2)nc(N)n1	n	n	n	n	n
